Reference: PMC3794474 (Journal of medicinal chemistry, 2011)
Where two headings read alike, the source gives them in different places.

Assays:
tadpole [1] = conditions: read-out: Tadpole LSR EC50; ± SEM; None = all animals had a swimming response at 10 µM of the test compound; cited from earlier work
BALB/C mice = assay: Anesthesia; format: in vivo, mouse; conditions: tail vein injection
tadpole [2] = conditions: read-out: Tadpole LRR EC50; ± SEM; cited from earlier work
[3] = molecular target: T1, rat α1β2γ2L type GABAA receptors expressed in Xenopus laevis oocytes (Rattus norvegicus, UniProt P62813+P63138); format: cell-based; conditions: 2 µM GABA; for Potentiation, steroids 1 and 6a directly compared on the same oocyte (Figure 4): 1 and 10 µM compound, 6 to 7 oocytes; for oocyte electrophysiology, ratio of currents in presence/absence of compound: ± SEM, N ≥ 4
How it was run: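 Rat α1β2γ2L GABAA receptors expressed in Xenopus oocytes with whole-cell recording. Currents with test compound plus 2 µM GABA were expressed as a ratio to 2 µM GABA alone, with at least four oocytes per compound. Direct gating used 10 µM compound without GABA, given as a ratio to the 2 µM GABA current. In the within-oocyte comparison, 1 or 10 µM compound was co-applied with 2 µM GABA and averaged over 6–7 oocytes.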

[4] = molecular target: picrotoxin binding site on GABAA receptors; conditions: read-out: IC50, inhibition of [35S]-TBPS binding; ± SEM; cited from earlier work
[5] = molecular target: T1, rat α1β2γ2L type GABAA receptors expressed in Xenopus laevis oocytes; conditions: 2 µM GABA, ± SEM, cited from earlier work
tadpole [6] = assay: Tadpole loss of righting reflex; format: in vivo; conditions: read-out: Tadpole LRR EC50; ± SEM, N = 10 or more animals at each of five or more concentrations
tadpole [7] = assay: Tadpole loss of swimming reflex; format: in vivo; conditions: ± SEM, None = all animals had a swimming response at 10 µM of the test compound

In the case of `CC(=O)[C@H]1CC[C@H]2[C@@H]3CC[C@H]4C[C@H](O)CC[C@]4(C)[C@H]3C(=O)C[C@]12C` [Compound 1, (3α,5α)-3-hydroxypregnane-11,20-dione], the EC50 (tadpole [1]) is given as 5.48 ± 0.11 µM, the “Anesthetic effect in mice” value (BALB/C mice; 8 mg/kg, 22.5% 2-hydroxypropyl-β-cyclodextrin) is given as “very brief anesthesia” and the “Onset of loss of righting reflex” value (BALB/C mice; mice, 16 mg/kg) is given as “immediate loss of righting reflex”. The “Recovery period from initial return of leg movement to righting and walking” value (BALB/C mice; mice, 16 mg/kg) was 1 to 2 min, the EC50 (tadpole [2]) was 1.12 ± 0.14 µM and the “Potentiation, steroids 1 and 6a directly compared on the same oocyte (Figure 4)” value [3] was “potentiate to the same level”.

For `CC(=O)C1=CC[C@H]2[C@@H]3CC[C@H]4C[C@H](O)CC[C@]4(C)[C@H]3C(=O)C[C@]12C` [Compound 2, (3α,5α)-3-hydroxypregn-16-ene-11,20-dione], the IC50 [4] is given as 2.22 µM, the EC50 (tadpole [2]) is given as over 10 µM and the “oocyte electrophysiology, ratio of currents in presence/absence of compound” value ([5]; 0.1 µM compound) is given as 0.94 ± 0.04. For the same compound, the “oocyte electrophysiology, ratio of currents in presence/absence of compound” value ([5]; 1 µM compound) was 0.97 ± 0.05 and the “oocyte electrophysiology, ratio of currents in presence/absence of compound” value ([5]; 10 µM compound) was 1.87 ± 0.14.

For `C[C@]12CC[C@@H](O)C[C@@H]1CC[C@@H]1[C@@H]2C(=O)C[C@]2(C)C(C=O)=CC[C@@H]12` [Compound 5a, (3α,5α)-3-Hydroxy-11-oxoandrost-16-ene-17-carboxaldehyde], the EC50 (tadpole [6]) was about 3 µM and the “Tadpole LSR EC50” value (tadpole [7]) was “None”.

In the case of `C[C@]12CC[C@@H](O)C[C@@H]1CC[C@H]1[C@@H]3CC[C@H](C=O)[C@@]3(C)CC(=O)[C@@H]12` [Compound 5b, (3α,5α,17β)-3-Hydroxy-11-oxoandrostane-17-carboxaldehyde], the “Tadpole LSR EC50” value (tadpole [7]) is reported as “None”.

In the case of `C[C@]12CC[C@@H](O)C[C@@H]1CC[C@@H]1[C@@H]2C(=O)C[C@]2(C)/C(=C\C#N)CC[C@@H]12` [Compound 6a, [3α,5α,17(20)Z]-3-Hydroxy-11-oxopregn-17(20)-ene-21-nitrile], the “Time to loss of movement and righting reflex (onset)” value (BALB/C mice; mice, 8 mg/kg) is reported as 10 to 25 s, the “Onset of loss of righting reflex” value (BALB/C mice; mice, 16 mg/kg) is reported as “immediate loss of righting reflex” and the “Potentiation, steroids 1 and 6a directly compared on the same oocyte (Figure 4)” value [3] is reported as “potentiate to the same level”.

`C/C(C#N)=C1\CC[C@H]2[C@@H]3CC[C@H]4C[C@H](O)CC[C@]4(C)[C@H]3C(=O)C[C@]12C` [Compound 6c, [3α,5α,17(20)Z]-3-Hydroxy-11-oxopregn-17(20)-ene-20-carbonitrile] showed an EC50 (tadpole [7]; read-out: Tadpole LSR EC50) of under 10 µM.

For “(3α,5α)-3-Hydroxy-11-oxopregnan-21-carbonitrile [Compound 5c]”, the EC50 (tadpole [6]) was 3.58 ± 1.59 µM, the “Tadpole LSR EC50” value (tadpole [7]) was “None” and the “oocyte electrophysiology, ratio of currents in presence/absence of compound” value ([3]; 0.1 µM compound) was 0.91 ± 0.03. For the same compound, the “oocyte electrophysiology, ratio of currents in presence/absence of compound” value ([3]; 1 µM compound) was 1.13 ± 0.08 and the “oocyte electrophysiology, ratio of currents in presence/absence of compound” value ([3]; 10 µM compound) was 4.67 ± 0.14.
